Sampled rows, rich in hits. Any-hit rate of the full collection: about 2.6%.
Apaf1 inhib = inhibitors of human Apaf-1 apoptosome, primary screen, biochemical, DEVD-Rh110 fluorescence, uHTS; Apoptotic protease-activating factor 1 (Homo sapiens), O14727; reconstituted apoptosome caspase-3 activity; inhibition, % at 20 µM; actives 0.71% (n = 330,000); AID 489030, 2010; active = inhibition of at least 40% at 20 µM;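 note: plate controls were DMSO wells for no effect and DEVD-CHO caspase inhibitor wells for full effect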
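Material: reconstituted apoptosome with Apaf-1, cytochrome c, caspase-9, procaspase-3, dATP / Buffer or medium: pH 7.5 Hepes buffer with CHAPS, BSA, DTT / Also added: cytochrome c with DEVD-Rh110 / Schedule: compound with Apaf-1, dATP, procaspase-3 30 min, then 50 min reaction, room temperature / Technique: rhodamine 110 fluorescence at Ex 480/Em 540 nm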
PRMT1 inh = PRMT1 methyltransferase inhibitors, primary screen, biochemical, fluorescence polarization; inhibition, % at 2.79 µM; Protein arginine N-methyltransferase 1 (Homo sapiens), Q99873; actives 1.3% (n = 370,000); AID 652257, 2013; recombinant PRMT1, activity-based probe fluorescence polarization;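 active = inhibition above about 21% made by adding two undisclosed values, limit read from the data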
PAD4 FP inh = human PAD4 inhibitors, primary screen, biochemical, fluorescence polarization, 1536-well format. Protein-arginine deiminase type-4 (Homo sapiens), Q9UM07. recombinant PAD4, RCA probe fluorescence polarization. inhibition, % at 6.36 µM. actives 0.41% (n = 330,000);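 active = percent inhibition above a cutoff equal to the mean of all tested compounds plus 3 SD, cut at about 15% in these data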;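 note: 0% = PAD4 with RCA probe and DMSO and 100% = probe without PAD4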
GSTO1 inh = inhibitors of recombinant GSTO1, primary screen, counter-screen for RBBP9 inhibitor project, biochemical, fluorescence polarization; inhibition, % at 5.96 µM; actives 1.1% (n = 300,000); activity-based probe fluorescence polarization;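 active = inhibition above the campaign mean inhibition plus 3 SD, cut at about 35% in these data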;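 note: 0% = GSTO1-1 with DMSO and 100% = wells lacking GSTO1-1 enzyme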
Target sequence (P78417 whole entry, looked up): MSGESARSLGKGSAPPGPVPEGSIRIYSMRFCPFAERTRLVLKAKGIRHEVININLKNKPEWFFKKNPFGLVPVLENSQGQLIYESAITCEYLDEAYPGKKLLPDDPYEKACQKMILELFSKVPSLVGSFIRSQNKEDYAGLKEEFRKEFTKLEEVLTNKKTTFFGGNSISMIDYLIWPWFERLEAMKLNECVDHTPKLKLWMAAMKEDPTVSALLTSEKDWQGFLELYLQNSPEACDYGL
TDP2 absorb = human TDP2 enzyme inhibitors, primary screen, biochemical, epi absorbance, recombinant enzyme. Tyrosyl-DNA phosphodiesterase 2 (Homo sapiens), O95551. T5PNP hydrolysis, p-nitrophenol absorbance 415 nm. inhibition, % at 12.8 µM. actives 0.34% (n = 370,000);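 active = inhibition above the mean of all tested compounds plus 3 SD, set per campaign, cut at about 25% in these data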;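 note: 0% = DMSO with enzyme and 100% = buffer with substrate but no TDP2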
Target sequence (O95551 whole entry, looked up): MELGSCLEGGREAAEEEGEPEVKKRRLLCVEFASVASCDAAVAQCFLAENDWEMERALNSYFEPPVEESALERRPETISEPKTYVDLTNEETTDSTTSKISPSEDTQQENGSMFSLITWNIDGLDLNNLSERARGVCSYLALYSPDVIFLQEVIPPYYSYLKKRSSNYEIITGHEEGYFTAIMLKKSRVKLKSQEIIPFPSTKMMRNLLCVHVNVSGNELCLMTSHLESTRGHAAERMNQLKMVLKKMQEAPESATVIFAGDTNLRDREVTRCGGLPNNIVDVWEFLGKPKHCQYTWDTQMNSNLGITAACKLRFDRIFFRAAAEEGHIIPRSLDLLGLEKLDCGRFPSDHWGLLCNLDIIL
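System – recombinant human TDP2 · Amount – 120 nM TDP2 per well · Buffer or medium – Mg2+-containing Tris-HCl buffer, pH 7.5 · Reagent – T5PNP substrate, 5 mM · Dosing – 12.8 µM single point, 1% DMSO · Incubation – 2 h at 37 °C · Measured by – epi absorbance · Read-out basis – percent inhibition · Benchmarks – high control without enzyme, low control DMSO plus TDP2 · Repeats – singlicate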
Apaf-1 inh conf = Apaf-1 inhibitors, single-dose retest, confirmation, biochemical, fluorescence, DEVD-Rh110, 20 µM; shares compounds with Apaf1 inhib; actives 25% (n = 1,800); inhibition, % at 20 µM; reconstituted apoptosome, caspase-3 DEVD-Rh110 fluorescence;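 active = mean inhibition of at least 40% at 20 µM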;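 note: plate controls were DMSO wells for no effect and DEVD-CHO caspase inhibitor control wells for full effect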
Rh110 quench = Rh110 fluorescence interference by putative Apaf-1 inhibitors, confirmation, artefact control for Apaf-1 inhibitor project, biochemical, 20 µM | shares compounds with Apaf1 inhib | quenched caspase reaction | activation (fluorescence interference), % at 20 µM | 1,800 tested, under 10 active | AID 504615, 2011;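 active = signal rise of 40% or more at 20 µM, treated as a fluorescence artifact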
Apaf1 inh interf = fluorescence interference of Apaf-1 inhibitor hits, dose response, artefact control for Apaf-1 inhibitor project | shares compounds with Apaf1 inhib | fluorescence interference counterscreen, Apaf-1 assay format | IC50, µM | 460 tested, under 10 active | AID 588538, 2011; call rule not given here
Numbers without * were called inactive.

Cc1cc(C)c(S(=O)(=O)/N=C2/C=C(SCC(=O)O)C(=O)c3ccccc32)cc1C was read as Apaf1 inhib 72.4*, Apaf-1 inh conf 55.1*, Rh110 quench -1.6 and Apaf1 inh interf >100.
O=C(O)c1ccccc1O was read as Apaf1 inhib -7.3, PRMT1 inh 3.4, PAD4 FP inh -8.9, GSTO1 inh 3.6 and TDP2 absorb 4.4.
CCCCn1c(NC(C)=O)c(C#N)c2nc3ccccc3nc21 was read as Apaf1 inhib 84.5*, PRMT1 inh -2.6, PAD4 FP inh -19.0, GSTO1 inh 27.1, TDP2 absorb 0.5, Apaf-1 inh conf 26.1 and Rh110 quench 3.0.
Screening Cc1[nH]c(=O)c(C#N)c2c1COC(C)(C)C2 returned Apaf1 inhib 0.3, PAD4 FP inh 1.1 and GSTO1 inh -1.9.
Screening COc1ccc2cnnc(SCC(=O)Nc3ccccc3)c2c1OC returned Apaf1 inhib -13.4, PRMT1 inh 2.6, PAD4 FP inh 4.5, GSTO1 inh 3.1 and TDP2 absorb -3.0.
For CC1(C)Cc2c(sc(NC(=O)COc3cccc4ccccc34)c2C#N)C(C)(C)N1 the results were Apaf1 inhib 46.5*, PRMT1 inh -6.4, PAD4 FP inh 2.5, GSTO1 inh 1.6, TDP2 absorb -11.8, Apaf-1 inh conf 39.2 and Rh110 quench -3.0.
For COc1ccc(CC(=O)N(C)CC(=O)Nc2ccccc2Cl)cc1S(=O)(=O)N1CCOCC1 the results were Apaf1 inhib 59.5*, PRMT1 inh 0.4, PAD4 FP inh -4.0, TDP2 absorb -6.1, Apaf-1 inh conf 33.2 and Rh110 quench -4.2.
CCCCNc1c(-c2ccc(SC(C)CC)cc2)nc2cnccn12 (stereo unspecified) was read as Apaf1 inhib 59.9*, PAD4 FP inh 2.8, Apaf-1 inh conf 46.3*, Rh110 quench 32.8 and Apaf1 inh interf >100.
For CC(C)[C@H](CN1CCC[C@H]1CN1C(N)=NC[C@H]1C(C)C)N1C[C@@H](Cc2ccccc2)N(CCCC2CCCC2)C1=N the results were Apaf1 inhib 63.1*, PAD4 FP inh -1.7, Apaf-1 inh conf 5.7 and Rh110 quench -0.2.
Screening Cc1ccc(C)c2[nH]c(=O)c(C(c3nnnn3Cc3ccco3)N3CCc4ccccc4C3)cc12 (stereo unspecified) returned Apaf1 inhib 70.6*, PRMT1 inh 18.4, PAD4 FP inh -10.8, GSTO1 inh 6.5, TDP2 absorb 11.2, Apaf-1 inh conf 21.6 and Rh110 quench -2.7.
`CC1CCN(C(=O)C(C)c2ccc([N+](=O)[O-])cc2)CC1` (stereo unspecified) gave Apaf1 inhib 0.1, PRMT1 inh -1.1, PAD4 FP inh 5.2, GSTO1 inh -2.3 and TDP2 absorb 2.3.
COc1ccc2c(-c3ccc(OCCN4CCCCC4)cc3)c(-c3ccccc3OC)sc2c1 was read as Apaf1 inhib 60.0*, PAD4 FP inh -2.2, Apaf-1 inh conf 9.1 and Rh110 quench 11.1.
CCOC(=O)C1=C(c2ccccc2)NC(N)=NC1c1ccc(OCc2ccc(Cl)cc2)c(OC)c1 (stereo unspecified) was read as Apaf1 inhib 58.1*, PRMT1 inh -7.0, PAD4 FP inh -1.4, GSTO1 inh -3.9, TDP2 absorb -11.7, Apaf-1 inh conf 63.5*, Rh110 quench 5.9 and Apaf1 inh interf >100.
CC(C)C[C@@H](C(=O)NC1CCN(Cc2ccccc2)CC1)N1C(=O)N2CCc3c([nH]c4ccccc34)[C@@]2(C)C1=O was read as Apaf1 inhib 44.6*, PRMT1 inh -4.7, PAD4 FP inh 5.3, GSTO1 inh -5.3, TDP2 absorb -6.6, Apaf-1 inh conf 17.2 and Rh110 quench -1.4.
Screening CCc1cc2c(SCC(=O)N3CC(=O)Nc4ccccc43)ncnc2s1 returned Apaf1 inhib 55.1*, PRMT1 inh 2.8, PAD4 FP inh -1.7, GSTO1 inh 4.4, TDP2 absorb 8.8, Apaf-1 inh conf 20.2 and Rh110 quench 7.2.
For CCOc1ccc(NS(=O)(=O)c2ccc(C(=O)N(CC)CC(=O)NCc3cccs3)cc2)cc1 the results were Apaf1 inhib 61.2*, PRMT1 inh -2.4, PAD4 FP inh -0.4, GSTO1 inh 5.7, TDP2 absorb -9.4, Apaf-1 inh conf 29.0 and Rh110 quench -3.1.
Screening C=CCNC(=O)NC[C@@]1(C(=O)OC)CC(=O)N(C)[C@@H]1c1ccccc1 returned PRMT1 inh -4.6 and TDP2 absorb -2.2.
Screening CCOC(=O)C1CCCN(C(=O)Cn2sc3nc(C)cc(C)c3c2=O)C1 (stereo unspecified) returned Apaf1 inhib 0.9, PAD4 FP inh 1.0 and GSTO1 inh 10.5.
`Cc1ccc(NC2=CC(=O)CC(c3ccccc3)C2)cc1` (stereo unspecified) gave Apaf1 inhib -8.8, PRMT1 inh -2.6, PAD4 FP inh 3.7, GSTO1 inh -5.9 and TDP2 absorb -4.1.
Screening Brc1ccc(-c2nn3c(-c4ccccc4)nnc3s2)o1 returned PRMT1 inh 2.3 and TDP2 absorb -4.2.
NC(=O)C1CCN(c2nc3c(S(=O)(=O)c4ccccc4)nnn3c3ccccc23)CC1 was read as Apaf1 inhib -12.8, PRMT1 inh -3.7, PAD4 FP inh 3.8, GSTO1 inh -25.8 and TDP2 absorb -10.9.
Screening Cn1ccnc1CN1CCC[C@]2(CC[C@H](CCC#N)O2)C1 returned PRMT1 inh -3.7 and TDP2 absorb 13.2.
Screening CCc1c2c3n4c1CCC[C@@H]4C[C@@H]3O[Si](C(C)C)(C(C)C)OC(C)C2=O (stereo partly specified) returned PRMT1 inh -2.6 and TDP2 absorb 6.3.

High-throughput results as filed in PubChem BioAssay.
